MrgX1 ag – agonists of human MrgX1 receptor, primary screen, HEK293 cells, Fluo-4 calcium flux; Mas-related G-protein coupled receptor member X1 (Homo sapiens), Q96LB2; B-score at 10 µM; Fluo-4 calcium fluorescence, agonist mode; stronger effect = higher value; hit rate 0.44% among 310,000;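 active means calcium response B-score plate-corrected fluorescence ratio at least 3 library SD, with starting fluorescence B-score inside 5 SD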
Target sequence (Q96LB2 whole entry, looked up): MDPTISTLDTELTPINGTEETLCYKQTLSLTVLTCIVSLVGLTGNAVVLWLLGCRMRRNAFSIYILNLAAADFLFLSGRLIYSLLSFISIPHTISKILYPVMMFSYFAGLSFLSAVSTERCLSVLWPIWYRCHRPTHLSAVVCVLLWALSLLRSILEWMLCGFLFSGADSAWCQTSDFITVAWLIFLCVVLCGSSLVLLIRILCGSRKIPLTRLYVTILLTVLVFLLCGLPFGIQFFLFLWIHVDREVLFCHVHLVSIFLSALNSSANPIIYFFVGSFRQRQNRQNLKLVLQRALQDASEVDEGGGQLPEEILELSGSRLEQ
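Assay system: MrgX1-expressing HEK293 cells / Amount: fifteen thousand cells per well / Doses: test compound in the initial addition of three / Timing: cells plated overnight, dye loaded 0.5 h 37 °C, 0.5 h room temperature / Technique: kinetic calcium dye fluorescence, Fluo-4 NW / Control set: positive and negative controls per plate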
MrgX1 antagonist – antagonists of human MrgX1 receptor, primary screen, HEK293 cells, Fluo-4 calcium flux. Mas-related G-protein coupled receptor member X1 (Homo sapiens), Q96LB2. BAM8-22 antagonism; stronger effect = lower value. B-score at 10 µM. hit rate 1.3% among 310,000. AID 588676, 2011;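 active means calcium-response B-score plate-corrected more than 3 library SD below zero, starting fluorescence within 5 deviations, no agonist response on first addition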;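 further: peak minus trough fluorescence over baseline after final BAM8-22 challenge near maximal dose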
RGS4 pot – RGS4 potentiators or activators, primary screen, cell-based, HEK293 M3R inducible RGS4, calcium flux; carbachol calcium flux Fluo4; stronger effect = lower value; B-score at 10 µM; hit rate 0.92% among 310,000; AID 463111, 2010;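 active means B-score of the integrated calcium signal more than 4 SD below the library mean, with starting fluorescence not abnormally high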;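 further: negative B-score means reduced calcium response which marks RGS4 activation or potentiation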
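Detection: kinetic calcium fluorescence imaging with Fluo4-AM dye, 2 µM / Material: HEK293 cells with stable M3R and inducible RGS4 / Schedule: recording 10 s baseline at 1 Hz, 100 s post-agonist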
RGS4 block – RGS4 inhibitors, primary screen, cell-based, HEK293 M3R inducible RGS4, calcium flux | Regulator of G-protein signaling 4 (Homo sapiens), P49798 | Fluo-4 calcium flux; stronger effect = higher value; triggered by carbachol at its EC20 | B-score at 10 µM | hit rate 0.45% among 310,000;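 active means B-score, a plate-corrected calcium signal, over three deviations above library mean, with baseline fluorescence within five deviations of library mean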;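 further: RGS4 expression induced by doxycycline in cells with stable M3 receptor; B-score is computed from the integrated fluorescence ratio over baseline after carbachol; higher B-score means a larger calcium signal and so more RGS4 inhibition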
Target sequence (P49798 whole entry, looked up): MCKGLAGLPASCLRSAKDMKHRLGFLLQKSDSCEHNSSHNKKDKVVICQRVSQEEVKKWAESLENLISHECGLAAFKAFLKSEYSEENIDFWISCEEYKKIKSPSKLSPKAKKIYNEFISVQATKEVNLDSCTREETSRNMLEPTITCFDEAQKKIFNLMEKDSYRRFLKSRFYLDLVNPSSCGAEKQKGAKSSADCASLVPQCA
KCC2 mod – KCC2 cotransporter modulators, thallium flux, primary screen, cell-based, HEK293 KCC2, FluoZin-2 fluorescence, MLSMR; Solute carrier family 12 member 5 (Homo sapiens), Q9H2X9; KCC2 cells, thallium flux FluoZin-2 fluorescence; B-score of Tl+ flux slope (higher = more flux/activation; lower = inhibition) at 10 µM; hit rate 2.2% among 190,000; AID 1456, 2008;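 active means thallium flux slope and its plate-corrected score both differing from the plate sample mean at a set confidence after two filtering rounds, in either direction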;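 further: slope of fluorescence scaled to starting intensity during 10 to 20 s after thallium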
MrgX1 PAM – positive allosteric modulators of MrgX1, primary screen, HEK293 cells, Fluo-4 calcium flux | hit rate 0.63% among 310,000 | FDSS; stronger effect = higher value | B-score at 10 µM;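 active means plate-corrected calcium response at least 3 library SD above typical, normal starting fluorescence, not activating the receptor alone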;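 further: compound read alongside a low EC10 to EC30 dose of BAM8-22 agonist; peak minus trough fluorescence over baseline measured at the second addition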
RGS4 block valid – enhanced carbachol calcium response, M3R/RGS4 cells, RGS4 inhibitor project, cell-based, validation screen, HEK293 M3R/RGS4, calcium flux. shares compounds with RGS4 block. carbachol calcium Fluo-4 fluorescence; carbachol added at its EC20; 0 = buffer wells, 100 = carbachol control. calcium response, % at 10 µM. hit rate 65% among 1,700. AID 492999, 2010;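 active means duplicate-averaged calcium response above the buffer-only control mean plus 5 SD of those controls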;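 further: integrated fluorescence ratio F max minus min over baseline F0; higher response in RGS4-induced cells means RGS4 inhibition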
RGS4 uninduced – carbachol calcium response in non-induced M3R cells, confirmation, counter-screen for RGS4 inhibitor project, cell-based, HEK293 M3R | shares compounds with RGS4 block | carbachol calcium Fluo-4; submaximal (EC20) carbachol stimulus; buffer wells 0%, carbachol control wells 100% | activity (percent), % at 10 µM | hit rate 20% among 1,900; call rule not given here;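 further: RGS4 induction absent so cells express M3R without RGS4; higher means more calcium signal and flags a non-specific hit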
RGS4 inh ctr2 – second counter-screen for RGS4 inhibitors: non-induced cells without carbachol; HEK293 M3R/RGS4 non-induced, Fluo-4 calcium, no carbachol; normalised: buffer wells 0%, carbachol wells 100%; hit rate 22% among 1,900; shares compounds with RGS4 block; calcium response (agonist-mode artifact), % at 10 µM; AID 493001;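 active means duplicate-averaged calcium rise in uninduced cells above buffer wells' mean plus 5 SD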
Starred values were filed as active, the others as inactive; i = inactive; · = no result given. Compounds with a hit are over-represented: about 4.7% of the library has one in this group of screens.

SMILES	MrgX1 ag	MrgX1 antagonist	RGS4 pot	RGS4 block	KCC2 mod	MrgX1 PAM	RGS4 block valid	RGS4 uninduced	RGS4 inh ctr2
CCN(CC(=O)Nc1cc(S(=O)(=O)N2CCCCC2)ccc1C)Cc1ccccc1	i	i	i	i	·	i	·	·	·
Cc1ccc(NC(=O)CN(c2ccccc2)S(=O)(=O)N(C)C)cc1C	i	i	i	i	0.2	i	·	·	·
CC(=O)c1cccc(NC(=O)CCc2nc3sc4c(c3c(=O)[nH]2)CCCC4)c1	i	i	i	i	·	i	·	·	·
CCCCCc1cc(O)c2c(C)cc(=O)oc2c1	i	i	i	i	0.041	i	·	·	·
CN(Cc1ccccn1)C(=O)CC1C(=O)NCCN1Cc1ccc(F)cc1Cl (centres undefined)	i	i	i	i	·	i	i	i	14%*
O=c1c(-c2ccc3c(c2)OCCO3)coc2cc(O)cc(O)c12	i	i	i	i	-2.4	i	·	·	·
Nc1nc(Nc2cccc(F)c2)nc(NCc2ccco2)c1[N+](=O)[O-]	i	i	i	i	0.49	i	i	i	i
CC(C)C(C(=O)O)N1C(=O)/C(=C/c2cccn2C)SC1=S (centres undefined)	i	i	·	·	2.7	i	·	·	·
Cc1ccccc1NC(=O)c1ccccc1NC(=O)Cc1cccc2ccccc12	i	i	i	i	-0.79	i	·	·	·
Cc1ccc(CN(Cc2cc3cc4c(cc3[nH]c2=O)OCCO4)Cc2nnnn2Cc2ccco2)cc1	i	i	i	12*	·	i	i	i	16%*
CC(=O)C1=C(O)C(=O)N(c2cc(C(C)(C)C)on2)C1c1ccc(Br)cc1 (centres undefined)	i	i	i	7.8*	-3.5	i	44%*	30%*	i
CCc1nnc(SCC(=O)Nc2ccc(NC(C)=O)cc2)n1-n1cccc1	i	i	i	i	·	i	·	·	·
Cc1c(Cl)ccc2c(C(=O)O)cc(-c3ccccc3)nc12	i	i	i	5.8*	-2.7	i	22%*	40%*	i
CN(C)c1oc(-c2ccccc2[N+](=O)[O-])nc1C#N	i	i	i	11*	1.1	i	5.0%*	i	i
O=C(Nc1ccc(S(=O)(=O)NC2=NCCCCC2)cc1)c1ccc(C(F)(F)F)cc1	i	i	i	i	0.96	i	·	·	·
O=C(NCC1CCCO1)c1nn2c(C(F)(F)F)cc(-c3ccco3)nc2c1Cl (centres undefined)	i	i	i	i	·	i	·	·	·
O=C(CSc1nc2ccccc2[nH]1)N=Nc1c(O)[nH]c2ccccc12	i	i	i	5*	0.15	i	i	i	i
O=C(NCc1ccccn1)C(=O)Nc1cc2c3c(c1)CC(=O)N3CCC2	i	i	i	i	·	i	·	·	·
Cc1cc(O)c(C(=O)/C=C/c2cccc([N+](=O)[O-])c2)c(=O)o1	i	i	i	4.7*	-0.19	i	30%*	i	i
CCOc1cc(/C=C2/C(=O)ON=C2C)ccc1OCc1ccccc1F	i	i	-7*	9.4*	-1.7	i	i	i	94%*
CCCCN(C(=O)Cc1ccc(S(=O)(=O)N2CCOCC2)s1)c1c(N)n(CCCC)c(=O)[nH]c1=O	i	i	i	i	·	i	·	·	·
CCOC(=O)c1sc(=S)n(-c2ccccc2)c1N(C(C)=O)C(C)=O	i	i	i	4.9*	-1.2	i	i	i	i
N#Cc1ccc(C2=NC(C(F)(F)F)(C(F)(F)F)c3c(n(Cc4ccco4)c(=O)[nH]c3=O)N2)cc1	37*	i	i	6.1*	-0.74	i	13%*	i	16%*
CCc1ccc2nc(NC(=O)c3cc(C)on3)sc2c1	i	i	i	6.4*	42*	i	25%*	36%*	i
CC(C)CN1C(=O)C(=Nc2cccnc2)c2ccccc21	i	i	i	i	-0.94	i	·	·	·
SMILES	MrgX1 ag	MrgX1 antagonist	RGS4 pot	RGS4 block	KCC2 mod	MrgX1 PAM	RGS4 block valid	RGS4 uninduced	RGS4 inh ctr2
CCOc1cc(CNc2ccc(N3CCCC3)cc2)cc(Cl)c1OC	i	i	i	5.1*	0.96	i	14%*	i	i
O=C(Nc1ccccc1)C1=C(c2ccccc2)S(=O)(=O)CCS1(=O)=O	·	·	i	23*	-0.71	·	47%*	i	i
O=C(Nc1ccccc1[N+](=O)[O-])c1cccc(N2C(=O)CCC2=O)c1	i	i	i	i	·	i	·	·	·
Nc1nn2cc(-c3ccccc3)nc2c2ccccc12	i	i	i	i	-1.8	i	·	i	i
COc1cccc(CNC(=O)CN2C(=O)COc3ccc(S(=O)(=O)N4CCC(C)CC4)cc32)c1	i	i	i	i	·	i	·	·	·
O=C(Nc1ccon1)c1ccc(Cl)s1	i	i	i	i	5.6	i	·	·	·
Cc1ccc(C)c(N2CCN(c3ncccc3[N+](=O)[O-])CC2)c1	i	i	i	i	·	i	·	·	·
CC(=O)Nc1ccc(Sc2ccccc2C(=O)O)cn1	i	i	i	i	·	i	·	·	·
Cc1ccc(S(=O)(=O)N(Cc2c(F)cccc2Cl)C(=O)N2CCN(C)CC2)cc1	i	i	i	i	·	i	·	·	·
O=C(O)C1=NOC(CNc2ncc(C(F)(F)F)cc2Cl)C1 (centres undefined)	i	i	i	5*	-1.3	i	5.0%*	48%*	i
CC(c1ccccc1)N1C(=O)/C(=C/c2ccncc2)SC1=S (centres undefined)	i	i	i	7*	-0.011	i	6.5%*	34%*	i
